A selection: hits, their analogues and other compounds. The true share with any hit is near 2.4%.
NPY-Y1 antag: NPY-Y1 receptor antagonists, primary screen, cell-based. Neuropeptide Y receptor type 1 (Homo sapiens), P25929. HEK293-CNG Y1 cells, membrane potential fluorescence; NPY at EC95, then isoproterenol. inhibition, % at 3.6 µM. 200,000 compounds, 1% hits. AID 1040, 2008;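 active = inhibition above the campaign mean inhibition of all tested compounds plus 3 SD, cut at about 20% in these data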
Target sequence (P25929 whole entry, looked up): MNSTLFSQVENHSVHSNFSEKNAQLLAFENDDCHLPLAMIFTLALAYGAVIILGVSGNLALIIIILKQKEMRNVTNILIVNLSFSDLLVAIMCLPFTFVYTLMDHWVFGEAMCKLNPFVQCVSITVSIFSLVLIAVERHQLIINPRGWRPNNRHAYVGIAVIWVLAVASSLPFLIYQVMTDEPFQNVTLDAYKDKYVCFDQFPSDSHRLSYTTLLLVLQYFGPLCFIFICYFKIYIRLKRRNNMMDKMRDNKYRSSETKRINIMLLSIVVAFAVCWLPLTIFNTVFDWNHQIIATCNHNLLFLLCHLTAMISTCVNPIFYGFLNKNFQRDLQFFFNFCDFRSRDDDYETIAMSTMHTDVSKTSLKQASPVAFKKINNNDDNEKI
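Material: HEK293 cells co-expressing NPY Y1 receptor and cyclic-nucleotide gated channel. Timing: compound incubation 1 h at room temperature, readout 45 min post-stimulation. Signal: fluorescence, membrane potential probe.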
NPY-Y2 PAM-ag: NPY-Y2 potentiators or agonists, primary screen, cell-based | cells expressing NPY-Y2, potentiator/agonist read-out | activation, % at 3.6 µM | 220,000 compounds, 0.45% hits | Neuropeptide Y receptor type 2 (Homo sapiens), P49146 | AID 1359, 2008; in the data active = activation above about 27%;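 note: cells stimulated with NPY near EC25 plus isoproterenol at EC100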
NPY Y2 blocker: NPY-Y2 receptor antagonists, primary screen, cell-based | Neuropeptide Y receptor type 2 (Homo sapiens), P49146 | NPY-Y2 expressing cells, antagonist mode | inhibition, % at 2.7 µM | 140,000 compounds, 0.99% hits
S1P4 antagonist: S1P4 receptor antagonists, primary screen, cell-based | AID 1510, 2009 | 220,000 compounds, 0.26% hits | S1P4-expressing cells, antagonist mode, reporter read-out | inhibition, % at 4.98 µM; in the data active = inhibition above about 29%
S1P4 ag: S1P4 receptor agonists, primary screen, cell-based; activation, % at 4.98 µM; 220,000 compounds, 0.35% hits; S1P4-expressing cell line, agonist reporter assay; Sphingosine 1-phosphate receptor 4 (Homo sapiens), O95977; in the data active = activation above about 11%
NPY-Y1 PAM-ag: NPY-Y1 receptor potentiators or agonists, primary screen, cell-based. Neuropeptide Y receptor type 1 (Homo sapiens), P25929. activation, % at 3.6 µM. NPY-Y1 expressing cells, potentiator/agonist activation. 220,000 compounds, 0.37% hits. AID 1304, 2008; in the data active = activation above about 33%, passing the limit was not always enough;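 note: cells stimulated with NPY at EC10 then isoproterenol at EC100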
NPY1 antag ctr: NPY-Y1 receptor antagonists, selectivity check, counter-screen for NPY-Y2 antagonist project, cell-based; shares compounds with NPY Y2 blocker; cell-based NPY-Y1 antagonism counterscreen; inhibition, % at 3.6 µM; 710 compounds, 19% hits; AID 1256, 2008; in the data active = inhibition above about 20%;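 note: cells challenged with NPY then isoproterenol with cAMP sensed through a CNG channel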
NPY-Y2 ant conf: NPY-Y2 receptor antagonists, retest of hits, confirmation, HEK293-CNG cells, membrane potential fluorescence, triplicate; HEK293 NPY-Y2 CNG channel; shares compounds with NPY Y2 blocker; 710 compounds, 32% hits; inhibition, % at 2.8 µM;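 active = mean inhibition of triplicate wells above the hit cutoff set in the primary screen, cut at about 17% in these data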
NPY-Y1 ant conf: NPY-Y1 receptor antagonists, retest of hits, confirmation, HEK293-CNG cells, membrane potential fluorescence, triplicate. shares compounds with NPY-Y1 antag. cAMP; NPY challenge against isoproterenol-raised cAMP. inhibition, % at 3.6 µM. 1,200 compounds, 21% hits. AID 1254, 2008; in the data active = inhibition above about 20%
NPY2 antag ctr: NPY-Y2 receptor antagonists, selectivity check, confirmation, counter-screen for NPY-Y1 antagonist project, HEK293-CNG cells, membrane potential fluorescence, triplicate. antagonism; cells given NPY, then isoproterenol. shares compounds with NPY-Y1 antag. inhibition, % at 3.6 µM. 1,200 compounds, 28% hits
S1P4 antag conf: S1P4 receptor antagonists, human, confirmation, cell-based | shares compounds with S1P4 antagonist | 520 compounds, 71% hits | inhibition, % at 4.98 µM | S1P4-expressing cell line, antagonist mode, reporter read-out; in the data active = inhibition above about 30%
S1P1 antag: S1P1 receptor antagonists, human, counter-screen for S1P4 antagonist project, cell-based; shares compounds with S1P4 antagonist; cell-based S1P1 antagonist counterscreen, inhibition; inhibition, % at 4.98 µM; 520 compounds, 37% hits; AID 1564, 2009; in the data active = inhibition above about 40%;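 note: receptor stimulated with S1P near its EC80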
Large screens that a line does not name were inactive (follow-up assays come after a bar, where shown); ! = not confirmed by another sample. Cut-off read from the data, not from the text of the source, unless noted: active = inhibition above about 17%; inactive = the rest.

Cc1nc(NCCc2ccc(F)cc2)c(C#N)c(C)c1[N+](=O)[O-]	none
COCCn1c(-c2ccc(Cl)cc2)cnc1SCC(=O)NCc1cccs1	NPY Y2 blocker 18.4 | NPY1 antag ctr inactive | NPY-Y2 ant conf inactive
COc1cccc(-c2cc(C(=O)Nc3ccc([N+](=O)[O-])cn3)c3ccccc3n2)c1	NPY Y2 blocker 26.0 | NPY1 antag ctr 36.9 | NPY-Y2 ant conf 52.2
CC(C)CC(c1nnnn1C(C)C)N1CCN(c2cccc(Cl)c2)CC1 (centres undefined)	NPY-Y1 antag 36.6 | NPY-Y1 ant conf inactive | NPY2 antag ctr inactive
COc1cc(OC)cc(-n2nnnc2SCC(=O)NCCc2ccc(OC)c(OC)c2)c1	none (no result: NPY Y2 blocker)
COc1ccc(-n2c(COc3cccc4ccccc34)nnc2SCC#N)cc1	NPY Y2 blocker 18.4 | NPY1 antag ctr inactive | NPY-Y2 ant conf inactive
Nc1nc(CN2CCC(Cc3ccccc3)CC2)nc(Nc2ccccc2)n1	NPY Y2 blocker 19.0 | NPY1 antag ctr inactive | NPY-Y2 ant conf inactive
Cc1nc(C(=O)Nc2cccc(Cl)c2)nn1-c1cc(OC(C)C)c(Cl)cc1Cl	NPY Y2 blocker 17 | NPY1 antag ctr 20 | NPY-Y2 ant conf inactive
CC(C)(C)n1nnnc1C(c1cccnc1)N(Cc1ccccc1)Cc1ccco1 (centres undefined)	NPY Y2 blocker 18 | NPY1 antag ctr inactive | NPY-Y2 ant conf inactive
COC(=O)c1cc(OC)c(OC)cc1NC(=O)c1cc(-c2ccccc2)nc2ccccc12	none
CCCn1c(=O)c2ccccc2n2c(SCCOc3ccc(OC)cc3)nnc12	none
COc1ccc(-c2cc(C(=O)Nc3ccc(Cl)cc3Cl)c3ccccc3n2)cc1OC	NPY Y2 blocker 123.9 | NPY1 antag ctr 132.7 | NPY-Y2 ant conf active
COc1ccc(CC(=O)NNS(=O)(=O)c2ccc(F)cc2)cc1OC	none (no result: NPY Y2 blocker)
COc1cccc(CCc2nnc(CCC(=O)NC(C)Cc3cccs3)o2)c1 (centres undefined)	none (no result: NPY-Y1 antag, NPY Y2 blocker)
COc1ccc(C2=C(CN(C)C)C(c3ccccc3)c3ccccc3O2)cc1 (centres undefined)	NPY-Y1 antag 23!, NPY Y2 blocker 18! | NPY1 antag ctr 25 | NPY-Y2 ant conf 34
Cc1ccc(N2C(=O)c3ccccc3NC2C(C)Cc2ccc3c(c2)OCO3)cc1 (centres undefined)	NPY-Y1 antag 44.0 | NPY-Y1 ant conf 119.8 | NPY2 antag ctr 108.2
O=C(NC(=S)NC(c1ccccc1)c1ccncc1)c1ccccc1 (centres undefined)	none
CCCn1c(=O)c2ccccc2n2c(SCCOc3ccc(C)cc3)nnc12	NPY Y2 blocker 19.8 | NPY1 antag ctr inactive | NPY-Y2 ant conf inactive
Cc1ccc(N(CC(=O)NCc2ccccc2Cl)S(=O)(=O)c2cccs2)cc1	NPY Y2 blocker 22 | NPY1 antag ctr inactive | NPY-Y2 ant conf inactive
CCNC(=S)SCCOc1ccc(C)cc1	none
OCC1CCCN(c2nc(CN3CCCCC3)nc3scc(-c4ccccc4)c23)C1 (centres undefined)	NPY Y2 blocker 23 | NPY1 antag ctr inactive | NPY-Y2 ant conf inactive
O=C(c1cc(-c2cccs2)on1)N1CCN(C(c2ccccc2)c2ccccc2)CC1	none
Cc1nc2c3ccccc3nc(SCC(=O)c3ccc(Cl)cc3)n2n1	NPY Y2 blocker 27.2 | NPY1 antag ctr 21.4 | NPY-Y2 ant conf inactive
CCC(C)(C)n1nnnc1C(c1ccc2ncccc2c1)N1CCCC(C)C1 (centres undefined)	NPY Y2 blocker 18 | NPY1 antag ctr inactive | NPY-Y2 ant conf inactive
CC(=O)Nc1ccc(C(C#N)c2ccccc2)cc1 (centres undefined)	none (no result: NPY Y2 blocker)
CCOC(=O)c1c(NC(C)=O)sc2c(OCCN(CC)CC)c(Br)ccc12	none (no result: NPY Y2 blocker)
O=C(Cc1cccs1)Nc1ccccc1NC(=O)Cc1cccs1	none
CNC(=O)c1ccsc1NC(=O)c1ccc(S(=O)(=O)N2CCCc3ccccc32)cc1	NPY Y2 blocker 17.4 | NPY1 antag ctr 30.9 | NPY-Y2 ant conf 38.7
O=C(O)/C=C/C(=O)Nc1ccc(S(=O)(=O)N2CCCC2)cc1	none (no result: NPY Y2 blocker)
Cc1cccc(CSC2=NCCN2C(=O)c2ccc(Br)o2)c1	NPY Y2 blocker 20 | NPY1 antag ctr inactive | NPY-Y2 ant conf 31
COCCOC(=O)c1[nH]c2c(c1C)C(=O)CC(c1ccco1)C2 (centres undefined)	NPY Y2 blocker 32 | NPY1 antag ctr inactive | NPY-Y2 ant conf inactive
CCOC(=O)c1c(CNCCN(CC)CC)n(C)c2cc(Br)c(OC)cc12	NPY-Y1 antag 26.8 | NPY-Y1 ant conf inactive | NPY2 antag ctr inactive
COc1ccc(O[C@H]2C=C[C@@H](c3ccccc3)O[C@@H]2COC(=O)CC/C(C)=N/OC[C@@H](O)[C@H]2O[C@@H]3OC(C)(C)O[C@@H]3[C@H]2O)cc1	none
NC(=O)c1cccn1Cc1ccccc1Cl	none
O=C(c1ccccn1)N(Cc1ccco1)C1(C(=O)NC2CCCCC2)CCCCC1	NPY Y2 blocker 32.0 | NPY1 antag ctr inactive | NPY-Y2 ant conf inactive
CCn1c(C(C)NC(=O)c2cccs2)n[nH]c1=S (centres undefined)	NPY Y2 blocker 22.4 | NPY1 antag ctr inactive | NPY-Y2 ant conf inactive
O=C(/C=C/c1cccc(Cl)c1)c1nc2ccccc2[nH]1	NPY Y2 blocker 18, S1P4 antagonist 56 | NPY1 antag ctr inactive | NPY-Y2 ant conf 34 | S1P4 antag conf 104 | S1P1 antag inactive
CCOC(=O)c1ccccc1NC(=O)Cn1c(-c2nonc2N)nc2ccccc21	NPY Y2 blocker 35 | NPY1 antag ctr 23 | NPY-Y2 ant conf 30
